According to ChEMBL document CHEMBL1122765, “Cyclic melanotropins. 5. Importance of the C-terminal tripeptide (Lys-Pro-Val)” (1984):
Bridge positions count the residues as written; N and C are the ends. Peptide text beside a SMILES is read from it.

Tests used:
Mus musculus = species: Mus musculus; test: Adenylate cyclase activity in vitro in the membrane fraction from S-91 mouse melanoma tumors activity measured relative to alpha-MSH; type: functional, cell membranes
In short: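 Particulate membrane fraction from S-91 (Cloudman) melanoma tumors grown in […] mice. Adenylate cyclase measured as conversion of [α-³²P]ATP to [³²P]cAMP, with cAMP isolated and detected by the Salomon method. Potency relative to α-MSH from parallel dose–response curves.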

Lithobates pipiens = test: Ability to stimulate melanosome dispersion in vitro in the frog skin activity measured relative to alpha-MSH; type: functional
In short: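 Rana pipiens skin in vitro; melanosome dispersion read as skin darkening. Test solutions made by serial dilution from a 10⁻⁴ M stock. n = 6 or more skins per point, mean ± SE. Potency relative to α-MSH derived from parallel dose–response curves over the linear portion.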

Anolis carolinensis = test: Ability to stimulate melanosome dispersion in vitro in the lizard skin activity measured relative to alpha-MSH; type: functional
In short: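 Anolis carolinensis skin in vitro; melanosome dispersion read as skin darkening. Test solutions serially diluted from a 10⁻⁴ M stock. n = 6 skins per point, mean ± SE. Relative potency versus α-MSH taken from parallel dose–response curves over the linear range.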

| Relative potency (Mus musculus) | Structure (SMILES) | Relative potency (Lithobates pipiens) | Relative potency (Anolis carolinensis) |
| --- | --- | --- | --- |
| 0.16 | CC(=O)N[C@H]1CSSC[C@@H](C(=O)N[C@@H](CCCCN)C(N)=O)NC(=O)[C@H](Cc2c[nH]c3ccccc23)NC(=O)[C@@H](CCCN=C(N)N)NC(=O)[C@H](Cc2ccccc2)NC(=O)[C@@H](Cc2c[nH]cn2)NC(=O)[C@H](CCC(=O)O)NC1=O |  |  |
| 1.1 | CC(=O)N[C@H]1CSSC[C@@H](C(=O)N[C@@H](CCCCN)C(=O)N2CCC[C@@H]2C(=O)N[C@H](C(N)=O)C(C)C)NC(=O)[C@H](Cc2c[nH]c3ccccc23)NC(=O)[C@@H](CCCN=C(N)N)NC(=O)[C@H](Cc2ccccc2)NC(=O)[C@@H](Cc2c[nH]cn2)NC(=O)[C@H](CCC(=O)O)NC1=O |  |  |
| 0.03 | CSCC[C@H](NC(C)=O)C(=O)N[C@@H](CCC(=O)O)C(=O)N[C@@H](Cc1c[nH]cn1)C(=O)N[C@@H](Cc1ccccc1)C(=O)N[C@@H](CCCN=C(N)N)C(=O)N[C@@H](Cc1c[nH]c2ccccc12)C(=O)NCC(N)=O | 0.0007 | 0.03 |
| 1.4 | CC(=O)N[C@H]1CSSC[C@@H](C(=O)N[C@@H](CCCCN)C(=O)N2CCC[C@@H]2C(N)=O)NC(=O)[C@H](Cc2c[nH]c3ccccc23)NC(=O)[C@@H](CCCN=C(N)N)NC(=O)[C@H](Cc2ccccc2)NC(=O)[C@@H](Cc2c[nH]cn2)NC(=O)[C@H](CCC(=O)O)NC1=O |  |  |
|  | CC(=O)N[C@@H](CO)C(=O)N[C@@H](Cc1ccc(O)cc1)C(=O)N[C@@H](CO)C(=O)N[C@H]1CSSC[C@@H](C(=O)N[C@@H](CCCCN)C(=O)N2CCC[C@H]2C(=O)N[C@H](C(N)=O)C(C)C)NC(=O)[C@H](Cc2c[nH]c3ccccc23)NC(=O)[C@H](CCCN=C(N)N)NC(=O)[C@H](Cc2ccccc2)NC(=O)[C@H](Cc2c[nH]cn2)NC(=O)[C@H](CCC(=O)O)NC1=O (Ac-SYSCEHFRWCKPV-NH2; disulfide 4-10) | 10 | 2 |
|  | CC(=O)N[C@H]1CSSC[C@@H](C(=O)N[C@@H](CCCCN)C(=O)N2CCC[C@H]2C(N)=O)NC(=O)[C@H](Cc2c[nH]c3ccccc23)NC(=O)[C@H](CCCN=C(N)N)NC(=O)[C@@H](Cc2ccccc2)NC(=O)[C@H](Cc2c[nH]cn2)NC(=O)[C@H](CCC(=O)O)NC1=O | 20 | 6 |
|  | CC(=O)N[C@H]1CSSC[C@@H](C(=O)N[C@@H](CCCCN)C(=O)N2CCC[C@H]2C(N)=O)NC(=O)[C@H](Cc2c[nH]c3ccccc23)NC(=O)[C@H](CCCN=C(N)N)NC(=O)[C@H](Cc2ccccc2)NC(=O)[C@H](Cc2c[nH]cn2)NC(=O)[C@H](CCC(=O)O)NC1=O | 10 | 1.5 |
|  | CC(=O)N[C@H]1CSSC[C@@H](C(=O)N[C@@H](CCCCN)C(=O)N2CCC[C@H]2C(=O)N[C@H](C(N)=O)C(C)C)NC(=O)[C@H](Cc2c[nH]c3ccccc23)NC(=O)[C@H](CCCN=C(N)N)NC(=O)[C@H](Cc2ccccc2)NC(=O)[C@H](Cc2c[nH]cn2)NC(=O)[C@H](CCC(=O)O)NC1=O | 30 | 0.6 |
|  | CC(=O)N[C@H]1CSSC[C@@H](C(N)=O)NC(=O)[C@H](Cc2c[nH]c3ccccc23)NC(=O)[C@H](CCCN=C(N)N)NC(=O)[C@H](Cc2ccccc2)NC(=O)[C@H](Cc2c[nH]cn2)NC(=O)[C@H](CCC(=O)O)NC1=O | 0.06 | 0.003 |
| 0.016 | CC(=O)N[C@H]1CSSC[C@@H](C(N)=O)NC(=O)[C@H](Cc2c[nH]c3ccccc23)NC(=O)[C@@H](CCCN=C(N)N)NC(=O)[C@H](Cc2ccccc2)NC(=O)[C@@H](Cc2c[nH]cn2)NC(=O)[C@H](CCC(=O)O)NC1=O |  |  |
|  | CC(=O)N[C@H]1CSSC[C@@H](C(=O)N[C@@H](CCCCN)C(N)=O)NC(=O)[C@H](Cc2c[nH]c3ccccc23)NC(=O)[C@H](CCCN=C(N)N)NC(=O)[C@H](Cc2ccccc2)NC(=O)[C@H](Cc2c[nH]cn2)NC(=O)[C@H](CCC(=O)O)NC1=O | 0.16 | 0.07 |
